Series [1] relates to Staphylococcus epidermidis. The series is described as follows: Antimicrobial activity against methicillin-resistant Staphylococcus epidermidis 375 in acute infective endocarditis rabbit model assessed as bacterial titer per gram of vegetation at 10 mg/kg/day, iv after 48 hrs. Format: functional. The gist of the method:
(§1)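 New Zealand White rabbits (2 kg) with catheter-induced aortic valve endocarditis. Infected i.v. 48 h after catheter placement with 1 ml of about 1 × 10^9 CFU/ml. Bacteremia confirmed before therapy. Computer-controlled infusion via the vena cava simulated human PK for 48 h. Killed after 6 further half-lives. Vegetations cultured as log10 CFU/g; sterile meant no growth after one week. 15–17 animals per arm.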

Series [2] can be described thus: Cmax in rabbit at 10 mg/kg, iv. Particulars: in vivo.
In series [3] the test system is Staphylococcus epidermidis. The series is described as follows: Antimicrobial activity against glycopeptide-intermediate Staphylococcus epidermidis NRS6 in acute infective endocarditis rabbit model assessed as bacterial titer per gram of vegetation at 6 mg/kg/day, iv after 48 hrs. In kind it is functional. The gist of the method:
(§2)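 New Zealand White rabbits (2 kg) with catheter-induced aortic valve endocarditis were infected i.v. with 1 ml of about 1 × 10^9 CFU/ml 48 h after catheter placement. Dosing started 48 h after infection by computer-controlled i.v. infusion simulating human PK, given over 15 min for 48 h. Animals were killed after 6 half-lives. Vegetations were cultured and reported as log10 CFU/g. Sterile meant no growth, including 1-week broth culture. 15 to 17 animals per arm.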

Series [4] has as its system Staphylococcus epidermidis. The series is described as follows: Antimicrobial activity against glycopeptide-intermediate Staphylococcus epidermidis NRS6 in acute infective endocarditis rabbit model assessed as bacterial titer per gram of vegetation at 10 mg/kg/day, iv after 48 hrs. Format: functional. In short, it runs like this:
as §2

Series [5] has as its system Staphylococcus epidermidis. The series is described as follows: Antimicrobial activity against glycopeptide-intermediate Staphylococcus epidermidis NRS6 by broth microdilution method. In kind it is functional. The gist of the method: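 Broth microdilution in cation-adjusted Mueller-Hinton broth following CLSI procedures. MIC and MBC determined for each strain. For daptomycin the broth was adjusted to 50 μg/ml calcium. S. aureus ATCC 29213 served as the test control strain.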
For orientation: Broth dilution looks for growth in wells or tubes with falling amounts of substance.

Series [6] relates to Staphylococcus epidermidis. The series is described as follows: Antimicrobial activity against methicillin-resistant Staphylococcus epidermidis 375 by broth microdilution method. In kind it is functional. In short, it runs like this: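 Broth microdilution in cation-adjusted Mueller-Hinton broth following CLSI procedures. MIC and MBC determined for each strain. For daptomycin the broth was adjusted to 50 μg/ml calcium.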

The test system of series [7] is Oryctolagus cuniculus. The series is described as follows: Cmin in rabbit at 10 mg/kg/day, iv. Format: ADME, organism-based. More on the design: route intravenous. The settings on record: in vivo. The gist of the method:
(§3)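 Rabbits given drug i.v. over 15 min by computer-controlled infusion pump, designed to reproduce human serum PK (6 or 10 mg/kg/day human-equivalent regimens). Mean trough and Cmax measured in serum.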

Series [8] relates to Staphylococcus epidermidis. The series is described as follows: Antimicrobial activity against methicillin-resistant Staphylococcus epidermidis isolates. Format: functional.
The subject of series [9] is Staphylococcus epidermidis. The series is described as follows: Antimicrobial activity against glycopeptide-intermediate Staphylococcus epidermidis NRS6 in acute infective endocarditis rabbit model assessed as sterile vegetation level at 6 mg/kg/day, iv after 48 hrs. Format: functional. The gist of the method:
as §2

The test system of series [10] is Staphylococcus epidermidis. The series is described as follows: Antimicrobial activity against methicillin-resistant Staphylococcus epidermidis 375 in acute infective endocarditis rabbit model assessed as sterile vegetation level at 10 mg/kg/day, iv after 48 hrs. In kind it is functional. The gist of the method: as §1
In series [11] the test system is Staphylococcus epidermidis. The series is described as follows: Bactericidal activity against methicillin-resistant Staphylococcus epidermidis 375 at 2 times MIC after 24 hrs by time kill analysis. In kind it is functional, organism-based. In short, it runs like this:
(§4)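 Time-kill in CAMHB. Overnight culture gave a final inoculum of 5 × 10^5 to 1 × 10^6 CFU/ml. […] Viable counts taken at 0, 4 and 24 h, with carryover removed by dilution. Bactericidal meant at least a 3-log10 CFU/ml fall at 24 h versus the inoculum. Run in duplicate.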

Series [12] deals with Staphylococcus epidermidis. The series is described as follows: Bactericidal activity against glycopeptide-intermediate Staphylococcus epidermidis NRS6 at 2 times MIC after 24 hrs by time kill analysis. In kind it is functional, organism-based. In short, it runs like this: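 Time-kill in CAMHB with a starting inoculum of 5 × 10^5 to 1 × 10^6 CFU/ml from an overnight culture. […] Viable counts at 0, 4 and 24 h, with carryover handled by dilution. Bactericidal was defined as a ≥3-log10 CFU/ml fall at 24 h versus the inoculum. Run in duplicate.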

The test system of series [13] is Staphylococcus epidermidis. The series is described as follows: Antimicrobial activity against methicillin-resistant Staphylococcus epidermidis 375 in acute infective endocarditis rabbit model assessed as sterile vegetation level at 6 mg/kg/day, iv after 48 hrs. In kind it is functional. The gist of the method: as §1
Series [14] concerns Staphylococcus epidermidis. The series is described as follows: Antimicrobial activity against methicillin-resistant Staphylococcus epidermidis 375 in acute infective endocarditis rabbit model assessed as bacterial titer per gram of vegetation at 6 mg/kg/day, iv after 48 hrs. In kind it is functional. The gist of the method:
as §1

The subject of series [15] is Staphylococcus epidermidis. The series is described as follows: Antimicrobial activity against glycopeptide-intermediate Staphylococcus epidermidis NRS6 in acute infective endocarditis rabbit model assessed as sterile vegetation level at 10 mg/kg/day, iv after 48 hrs. In kind it is functional. In short, it runs like this:
as §2

Series [16] can be described thus: Cmax in rabbit at 10 mg/kg/day, iv. In kind it is ADME, organism-based, Oryctolagus cuniculus. Details: dose 10 mg/kg/day, route intravenous. The settings on record: in vivo. In short, it runs like this: as §3
Series [17] concerns Staphylococcus epidermidis. The series is described as follows: Bacteriostatic activity against glycopeptide-intermediate Staphylococcus epidermidis NRS6 at 2 times MIC after 24 hrs by time kill analysis. In kind it is functional, organism-based. In short, it runs like this:
as §4

Series [18] relates to Staphylococcus epidermidis. The series is described as follows: Antimicrobial activity against methicillin-resistant Staphylococcus epidermidis 375 in acute infective endocarditis rabbit model assessed as sterile vegetation level at 15 mg/kg, iv administered every 12 hrs measured after 48 hrs. In kind it is functional. In short, it runs like this:
as §1

The test system of series [19] is Staphylococcus epidermidis. The series is described as follows: Antimicrobial activity against methicillin-resistant Staphylococcus epidermidis 375 in acute infective endocarditis rabbit model assessed as bacterial titer per gram of vegetation at 15 mg/kg administered every 12 hrs, iv measured after 48 hrs. In kind it is functional. The gist of the method: as §1

The test system of series [20] is Staphylococcus epidermidis. The series is described as follows: Bactericidal activity against glycopeptide-intermediate Staphylococcus epidermidis NRS6 assessed as reduction in bacterial CFU at 2 times MIC after 24 hrs by time kill analysis. Format: functional.
The subject of series [21] is Staphylococcus epidermidis. The series is described as follows: Bacteriostatic activity against glycopeptide-intermediate Staphylococcus epidermidis NRS6 at MIC after 24 hrs by time kill analysis. In kind it is functional, organism-based. The gist of the method: as §4
In series [22] the test system is Oryctolagus cuniculus. The series is described as follows: Cmin in methicillin-resistant Staphylococcus epidermidis 375 infected rabbit at 60 mg/kg, iv. The settings on record: in vivo.
Series [23] deals with Staphylococcus epidermidis. The series is described as follows: Antimicrobial activity against methicillin-resistant Staphylococcus epidermidis 375 in acute infective endocarditis rabbit model assessed as sterile vegetation level at 15 mg/kg, iv administered every 6 hrs measured after 48 hrs. Format: functional. In short, it runs like this: as §1
Series [24] has as its system Staphylococcus epidermidis. The series is described as follows: Bacteriostatic activity against glycopeptide-intermediate Staphylococcus epidermidis NRS6 at 0.5 times MIC after 24 hrs by time kill analysis. Format: functional, organism-based. The gist of the method: as §4
For series [25], the system named is Staphylococcus epidermidis. The series is described as follows: Antimicrobial activity against glycopeptide-intermediate Staphylococcus epidermidis NRS6 in acute infective endocarditis rabbit model assessed as bacterial titer per gram of vegetation at 15 mg/kg administered every 12 hrs, iv measured after 48 hrs. Format: functional. In short, it runs like this:
as §1

Series [26] deals with Staphylococcus epidermidis. The series is described as follows: Bacteriostatic activity against methicillin-resistant Staphylococcus epidermidis 375 at 2 times MIC after 24 hrs by time kill analysis. In kind it is functional, organism-based. The gist of the method: as §4
Series [27] has as its system Staphylococcus epidermidis. The series is described as follows: Antimicrobial activity against methicillin-resistant Staphylococcus epidermidis 375 in acute infective endocarditis rabbit model assessed as bacterial titer per gram of vegetation at 15 mg/kg administered every 6 hrs, iv measured after 48 hrs. In kind it is functional. The gist of the method: as §1
Series [28] relates to Staphylococcus epidermidis. The series is described as follows: Bacteriostatic activity against methicillin-resistant Staphylococcus epidermidis 375 at 0.5 times MIC after 24 hrs by time kill analysis. In kind it is functional, organism-based. In short, it runs like this:
as §4

The subject of series [29] is Staphylococcus epidermidis. The series is described as follows: Antimicrobial activity against glycopeptide-intermediate Staphylococcus epidermidis NRS6 in acute infective endocarditis rabbit model assessed as sterile vegetation level at 15 mg/kg administered every 12 hrs, iv measured after 48 hrs. In kind it is functional. In short, it runs like this:
as §1

In series [30] the test system is Staphylococcus epidermidis. The series is described as follows: Bacteriostatic activity against methicillin-resistant Staphylococcus epidermidis 375 at MIC after 24 hrs by time kill analysis. In kind it is functional, organism-based. In short, it runs like this: as §4

What is called Cmax is the maximum level reached in the sampled fluid or tissue. A word on the MBC: it is the smallest concentration meeting the test's criterion for killing. The low end stands for greater bactericidal potency, the high end for weaker bactericidal potency. Usually MIC stands for the lowest concentration found to suppress growth. Higher therefore signals a need for much substance.

Converted amounts (≈) assume the structure as drawn. The source made the active and inactive calls.

In the case of `CCCCCCCCCC(=O)N[C@@H](Cc1c[nH]c2ccccc12)C(=O)N[C@H](CC(N)=O)C(=O)N[C@@H](CC(=O)O)C(=O)N[C@@H]1C(=O)NCC(=O)N[C@@H](CCCN)C(=O)N[C@@H](CC(=O)O)C(=O)N[C@H](C)C(=O)N[C@@H](CC(=O)O)C(=O)NCC(=O)N[C@H](CO)C(=O)N[C@@H]([C@H](C)CC(=O)O)C(=O)N[C@@H](CC(=O)c2ccccc2N)C(=O)O[C@@H]1C`, the log10cfu was 0 in series [1], 3.7 in [3], 3.9 in [4] and 0 in [14]. Also, the Cmax in series [2] and in series [16] was 146 µg/mL each time. Moreover, the results for the MBC in series [5] and in [6] were 4 µg/mL (≈ 2.47 µM) and 1 µg/mL (≈ 0.617 µM), respectively. In addition, the MIC in series [5] was 2 µg/mL (≈ 1.23 µM); in series [6] it was 0.5 µg/mL (≈ 0.309 µM); in [8], no less than 2 µg/mL. In the series with Oryctolagus cuniculus [7], this compound gave a Cmin of 18.04 µg/mL. The Activity is reported as 6% in series [9], 73% in series [10], 60% in series [13] and 0% in [15]. The result in [11] and in series [12] was Active.

Take `CO[C@H]1/C=C/O[C@@]2(C)Oc3c(C)c(O)c4c(O)c(c(/C=N/N5CCN(C)CC5)c(O)c4c3C2=O)NC(=O)/C(C)=C\C=C\[C@H](C)[C@H](O)[C@@H](C)[C@@H](O)[C@@H](C)[C@H](OC(C)=O)[C@@H]1C` [RIFAMPIN]: in [5], the MBC was greater than 0.25 µg/mL and 0.008 µg/mL (≈ 0.00972 µM) was the least that counted as inhibitory (MIC).

With `CN[C@H](CC(C)C)C(=O)N[C@H]1C(=O)N[C@@H](CC(N)=O)C(=O)N[C@H]2C(=O)N[C@H]3C(=O)N[C@H](C(=O)N[C@H](C(=O)O)c4cc(O)cc(O)c4-c4cc3ccc4O)[C@H](O)c3ccc(c(Cl)c3)Oc3cc2cc(c3O[C@@H]2O[C@H](CO)[C@@H](O)[C@H](O)[C@H]2O[C@H]2C[C@](C)(N)[C@H](O)[C@H](C)O2)Oc2ccc(cc2Cl)[C@H]1O` [VANCOMYCIN], the outcome in [17], in series [21], in [24], in [26], in [28] and in series [30] was Active. The Activity in series [18] is reported as 19%; in [23] it was 33%; in series [29], 0%. Besides, the results for the MBC in series [5] and in [6] were 16 µg/mL (≈ 11 µM) and 4 µg/mL (≈ 2.76 µM), respectively. In addition, the lowest concentration to inhibit growth in series [5] (MIC) was 8 µg/mL (≈ 5.52 µM). The log10cfu in series [19] turned out to be 2; in series [25], 7.1; in series [27], 2. Besides, the “fold change (FC)” value in series [20] worked out at 2.8. This compound also gave a Cmin in the series on Oryctolagus cuniculus [22] of 20 µg/mL.

In series [5], GENTAMICIN returned an MIC of 64 µg/mL.
